This note sets out measurements from ChEMBL document CHEMBL3621143, “Discovery of BMS-641988, a Novel Androgen Receptor Antagonist for the Treatment of Prostate Cancer” (ACS Med Chem Lett, 2015).

The Ki is a measure of affinity in units of concentration, obtained from inhibition or displacement. By IC50 is commonly meant the concentration that inhibits the measured activity by half. Broadly, the inhibition is the share of the control response that was lost under treatment. A word on the fraction unbound: it is the share of the substance not bound to proteins or other matrix. What is called half-life is the time needed for the level to fall by half in the phase considered. Usually AUC(0-inf) stands for total exposure, with the tail of the curve extrapolated. Broadly, the bioavailability is the share of a dose that reaches the circulation, judged against a reference dose that is usually intravenous.

Where only a bound is given, the exact number is not on record here.

For data set [1], the target named is T1, Androgen receptor (Homo sapiens, UniProt P10275).
T1 sequence (P10275 whole entry): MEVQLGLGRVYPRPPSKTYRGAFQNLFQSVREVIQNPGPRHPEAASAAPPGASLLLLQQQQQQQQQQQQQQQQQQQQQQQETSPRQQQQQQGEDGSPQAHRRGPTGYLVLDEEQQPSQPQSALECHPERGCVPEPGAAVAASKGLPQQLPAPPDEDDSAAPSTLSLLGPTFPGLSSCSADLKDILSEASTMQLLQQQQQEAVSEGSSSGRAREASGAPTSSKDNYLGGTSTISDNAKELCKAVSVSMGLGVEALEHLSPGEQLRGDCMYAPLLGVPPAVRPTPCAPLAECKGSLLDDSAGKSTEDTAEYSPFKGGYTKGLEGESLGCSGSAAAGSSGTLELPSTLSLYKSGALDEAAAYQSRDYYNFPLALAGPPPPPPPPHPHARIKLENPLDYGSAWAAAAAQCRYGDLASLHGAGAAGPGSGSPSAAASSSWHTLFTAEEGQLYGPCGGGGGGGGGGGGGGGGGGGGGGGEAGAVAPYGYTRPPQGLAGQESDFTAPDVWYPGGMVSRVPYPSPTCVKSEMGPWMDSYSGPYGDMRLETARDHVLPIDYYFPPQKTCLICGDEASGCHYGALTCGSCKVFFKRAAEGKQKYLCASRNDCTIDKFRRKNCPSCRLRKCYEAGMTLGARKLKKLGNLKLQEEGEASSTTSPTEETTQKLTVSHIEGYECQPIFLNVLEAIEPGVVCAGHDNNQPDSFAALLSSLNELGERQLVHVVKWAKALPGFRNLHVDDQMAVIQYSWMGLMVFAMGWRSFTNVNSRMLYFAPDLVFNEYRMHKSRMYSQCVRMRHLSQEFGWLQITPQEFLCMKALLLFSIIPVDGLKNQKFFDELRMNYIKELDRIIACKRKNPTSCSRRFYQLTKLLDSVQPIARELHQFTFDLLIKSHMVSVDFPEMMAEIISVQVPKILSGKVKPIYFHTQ
Put plainly: Displacement of [3H]-DHT from androgen receptor in human MDA-MB-453 cells after 90 mins by TopCount analysis. The format is cell-based. For orientation: Loss of bound radioactivity is the signal in a displacement assay; it reports binding, not function.

Data set [2] addresses T1, Androgen receptor. Description: Antagonist activity at androgen receptor in human MDA-MB-453 cells assessed as inhibition of DHT-induced PSA expression by alkaline phosphatase reporter gene assay. The format is cell-based.
The test system of data set [3] is Rattus norvegicus. Put plainly: In vivo antagonist activity at androgen receptor in immature Sprague-Dawley rat prostate weight model assessed as testosterone propionate-induced weight of seminal vesicles over full body weight at 10 mg/kg, po qd administered for 4 days. The format is functional. The arrangement: scale not given: the % may be the effect or the level left. The procedure, abridged: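 Immature rat prostate weight PK/PD model. Oral dosing once daily at 1 or 10 mg/kg for 4 days. Seminal vesicle weight expressed as % of full body weight, n=3, scaled so testosterone-treated control = 100% and sham = 10%.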

The test system of data set [4] is Hepatocyte. Description: Drug metabolism in mouse hepatocytes assessed per 10^6 cells. The format is ADME, cell-based. The procedure, abridged:
(§1)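 Metabolic rate in mouse, rat, dog, monkey and human hepatocyte incubations, expressed as pmol/min/10^6 cells.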

In data set [5] the target is T2, Cytochrome P450 2B6 (Homo sapiens, UniProt P20813).
T2 sequence (P20813 whole entry): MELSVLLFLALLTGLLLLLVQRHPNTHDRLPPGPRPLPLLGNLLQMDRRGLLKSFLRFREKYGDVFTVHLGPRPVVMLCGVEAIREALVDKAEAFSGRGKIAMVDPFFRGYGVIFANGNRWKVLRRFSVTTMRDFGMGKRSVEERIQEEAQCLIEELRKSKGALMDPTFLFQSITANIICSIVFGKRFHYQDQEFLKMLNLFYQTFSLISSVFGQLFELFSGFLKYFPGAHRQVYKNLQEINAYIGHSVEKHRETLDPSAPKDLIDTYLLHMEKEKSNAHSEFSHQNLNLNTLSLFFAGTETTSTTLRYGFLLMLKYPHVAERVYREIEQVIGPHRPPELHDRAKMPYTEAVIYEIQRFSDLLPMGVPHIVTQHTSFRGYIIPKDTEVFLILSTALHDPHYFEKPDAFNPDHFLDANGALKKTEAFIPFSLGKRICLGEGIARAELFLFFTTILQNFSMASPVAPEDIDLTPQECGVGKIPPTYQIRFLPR
Put plainly: Inhibition of human CYP2B6. The format is ADME.

Data set [6] addresses Cytochrome P450 3A4 (Homo sapiens, UniProt P08684). Description: Inhibition of human CYP3A4. The format is ADME.
The target of data set [7] is hERG (Homo sapiens, UniProt Q12809). Put plainly: Inhibition of human ERG at 30 uM relative to control.
A short description of data set [8]: Fraction unbound in mouse plasma by equilibrium dialysis method. The format is ADME, cell-free. The procedure, abridged:
(§2)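 Plasma protein binding measured by equilibrium dialysis in mouse, rat, dog and human plasma, reported as % free.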
On the technique in general: Equilibrium dialysis compares concentrations on both sides of a semipermeable membrane.

The nature of data set [9]: Fraction unbound in dog plasma by equilibrium dialysis method. The format is ADME, cell-free, Canis lupus familiaris. The procedure, abridged: as §2
Data set [10] concerns Hepatocyte. Description: Drug metabolism in rat hepatocytes assessed per 10^6 cells. The format is ADME, cell-based. The procedure, abridged: as §1
Data set [11] in a line: Drug metabolism in monkey hepatocytes assessed per 10^6 cells. The format is ADME, cell-based, Macaca mulatta, Hepatocyte. Particulars: rhesus monkey. The procedure, abridged: as §1
Data set [12] is described as follows: Half life in mouse at 5 mg/kg, iv and 10 mg/kg, po. The format is ADME, organism-based. Particulars: in vivo. The procedure, abridged:
(§3)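 Single IV and oral doses in mouse and rat (IV 5, PO 10 mg/kg) and dog (IV 1, PO 2 mg/kg). Half-life, clearance, AUC0-∞ (µM*h) and %F derived from the plasma profiles.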

A short description of data set [13]: AUC (0 to infinity) in mouse at 5 mg/kg, iv. The format is ADME, organism-based. More on the design: dose 5 mg/kg, time infinity, route intravenous. The note with it: in vivo. The procedure, abridged:
as §3

Data set [14] is described as follows: Oral bioavailability in mouse at 10 mg/kg. Particulars: in vivo. The format is ADME, organism-based. The procedure, abridged: as §3
A short description of data set [15]: Half life in rat at 5 mg/kg, iv and 10 mg/kg, po. The format is ADME, organism-based. The note with it: in vivo. The procedure, abridged:
as §3

Data set [16] in a line: AUC (0 to infinity) in rat at 5 mg/kg, iv. The format is ADME, organism-based. More on the design: dose 5 mg/kg, route intravenous, time infinity. The note with it: in vivo. The procedure, abridged: as §3
Data set [17] is described as follows: AUC (0 to infinity) in rat at 10 mg/kg, po. The format is ADME, organism-based. Particulars: in vivo. The arrangement: dose 10 mg/kg, route oral, time infinity. The procedure, abridged: as §3
A short description of data set [18]: Half life in dog at 1 mg/kg, iv and 2 mg/kg, po. The format is ADME, organism-based, Canis lupus familiaris. Particulars: in vivo. The procedure, abridged:
as §3

The nature of data set [19]: Clearance in dog at 1 mg/kg, iv and 2 mg/kg, po. The format is ADME, organism-based, Canis lupus familiaris. The note with it: in vivo. The procedure, abridged:
as §3

A short description of data set [20]: AUC (0 to infinity) in dog at 2 mg/kg, po. The arrangement: dose 2 mg/kg, time infinity, route oral. Particulars: in vivo. The format is ADME, organism-based, Canis lupus familiaris. The procedure, abridged: as §3

Chain of hERG (Q12809 whole entry): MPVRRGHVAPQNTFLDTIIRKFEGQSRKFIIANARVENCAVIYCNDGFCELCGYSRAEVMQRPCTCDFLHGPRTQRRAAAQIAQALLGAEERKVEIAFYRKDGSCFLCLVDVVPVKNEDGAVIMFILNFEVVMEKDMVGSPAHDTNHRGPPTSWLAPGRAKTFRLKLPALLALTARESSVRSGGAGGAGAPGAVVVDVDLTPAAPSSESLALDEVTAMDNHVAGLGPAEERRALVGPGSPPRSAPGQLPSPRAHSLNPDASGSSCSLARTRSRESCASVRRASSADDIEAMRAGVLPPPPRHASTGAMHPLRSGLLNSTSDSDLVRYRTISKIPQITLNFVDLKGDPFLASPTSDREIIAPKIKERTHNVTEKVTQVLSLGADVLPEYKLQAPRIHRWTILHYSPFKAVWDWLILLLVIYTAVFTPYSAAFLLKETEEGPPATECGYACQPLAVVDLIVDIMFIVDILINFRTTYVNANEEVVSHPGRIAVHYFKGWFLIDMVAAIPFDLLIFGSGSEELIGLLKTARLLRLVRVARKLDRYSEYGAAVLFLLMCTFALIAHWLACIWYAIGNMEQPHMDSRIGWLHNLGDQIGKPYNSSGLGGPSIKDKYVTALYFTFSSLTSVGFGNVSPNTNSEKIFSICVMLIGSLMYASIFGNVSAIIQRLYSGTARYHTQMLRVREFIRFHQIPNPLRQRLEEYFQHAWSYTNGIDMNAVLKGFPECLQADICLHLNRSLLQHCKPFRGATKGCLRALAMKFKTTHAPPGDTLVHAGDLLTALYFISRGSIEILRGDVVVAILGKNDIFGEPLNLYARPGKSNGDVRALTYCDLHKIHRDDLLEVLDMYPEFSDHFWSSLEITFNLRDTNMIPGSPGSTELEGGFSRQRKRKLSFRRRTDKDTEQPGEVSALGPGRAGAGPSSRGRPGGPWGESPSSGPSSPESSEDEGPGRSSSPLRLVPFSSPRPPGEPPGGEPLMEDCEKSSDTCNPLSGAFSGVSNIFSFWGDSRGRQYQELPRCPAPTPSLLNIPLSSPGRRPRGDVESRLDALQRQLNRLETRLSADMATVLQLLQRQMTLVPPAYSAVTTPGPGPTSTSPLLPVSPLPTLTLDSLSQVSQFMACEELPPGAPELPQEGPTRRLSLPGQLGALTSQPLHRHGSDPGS
Chain of Cytochrome P450 3A4 (P08684 whole entry): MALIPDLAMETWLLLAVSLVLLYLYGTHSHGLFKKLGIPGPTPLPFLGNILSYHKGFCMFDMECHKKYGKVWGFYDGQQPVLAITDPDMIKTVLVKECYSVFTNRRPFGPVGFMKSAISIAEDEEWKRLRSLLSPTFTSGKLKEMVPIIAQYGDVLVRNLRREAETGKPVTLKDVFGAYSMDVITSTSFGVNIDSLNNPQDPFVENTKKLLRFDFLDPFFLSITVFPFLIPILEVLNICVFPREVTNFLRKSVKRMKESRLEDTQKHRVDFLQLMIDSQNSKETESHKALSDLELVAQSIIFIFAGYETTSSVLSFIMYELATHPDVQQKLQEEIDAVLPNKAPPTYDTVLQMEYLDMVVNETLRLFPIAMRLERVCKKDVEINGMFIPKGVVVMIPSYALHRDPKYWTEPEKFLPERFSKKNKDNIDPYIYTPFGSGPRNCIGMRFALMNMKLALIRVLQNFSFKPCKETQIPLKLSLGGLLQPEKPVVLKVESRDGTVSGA

For the compound `CCS(=O)(=O)N[C@@H]1C[C@]2(C)O[C@]1(C)[C@@H]1C(=O)N(c3ccc(C#N)c(C(F)(F)F)c3)C(=O)[C@@H]12`, the Ki in data set [1] was 1.7 nM. Also, the results for the IC50 in data set [2], in [5] and in data set [6] were 16 nM, over 40000 nM and over 40000 nM, respectively. The Activity in data set [3] is 26%. Further, the results for the Drug metabolism in [4], in [10] and in data set [11] were 0 pmol/min, 26 pmol/min and 1 pmol/min, respectively. The compound also yielded an inhibition at 30 µM in data set [7] of 0%. For the same compound, the fraction unbound in [8] was 0.148; in [9] it was 0.165. Moreover, the half-life in data set [12] was 2.4 h; in data set [15], 3.7 h; in data set [18], 21.8 h. The AUC(0-inf) in [13] was 39.1 µM·h; in [16] it was 31.7 µM·h; in data set [17], 40.5 µM·h; in data set [20], 160 µM·h. In data set [14], this compound displayed a bioavailability of 94.7%. In addition, in data set [19], the clearance amounted to 0.35 mL/min/kg.
